# Experimental data published in ChEMBL document CHEMBL5108039, “Piperazine tethered bergenin heterocyclic hybrids: design, synthesis, anticancer activity, and molecular docking studies” (RSC Med Chem, 2022).
# The source made the active and inactive calls. The calls are words filed in the database; no cut-off is given here.
# Key:
# [1] = system: SCC-9; assay: Cytotoxicity against human SCC-9 cells assessed as cell growth inhibition; type: functional, cell-based
# How it was run: (§1)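 Compounds were dissolved in sterile DMSO as 10 mg ml−1 stocks and tested for in vitro growth inhibition of human cancer cell lines. Doxorubicin was the standard drug and DMSO (0.01%) the vehicle control. IC50 values are reported as means.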
# [2] = system: CAL-27; assay: Cell cycle arrest in human CAL-27 cells assessed as accumulation at G2/M phase at 0.5 uM incubated for 24 hrs by flow cytometry (reference value: 11.9 %); type: functional
# [3] = system: SCC-9; assay: Induction of apoptosis in human SCC-9 cells assessed as live cells at 0.5 uM incubated for 24 hrs by Annexin V-FITC/PI staining based flow cytometric analysis (reference value: 95.7 %); type: functional
# [4] = system: CAL-27; assay: Induction of apoptosis in human CAL-27 cells assessed as late apoptotic cells at 0.5 uM incubated for 24 hrs by Annexin V-FITC/PI staining based flow cytometric analysis (reference value: 0.1 %); type: functional
# How it was run: (§2)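 CAL27 cells were treated with vehicle, doxorubicin or test compounds at 10–63 μM, and apoptosis was assessed by annexin V–FITC/PI staining with flow cytometry. Cells were scored as live, early apoptotic, late apoptotic or necrotic. The vehicle was DMSO (0.01%).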
# [5] = system: SCC-9; assay: Cell cycle arrest in human SCC-9 cells assessed as accumulation at S phase at 0.5 uM incubated for 24 hrs by flow cytometry (reference value: 14.4 %); type: functional
# [6] = system: SCC-9; assay: Cell cycle arrest in human SCC-9 cells assessed as accumulation at G2/M phase at 0.5 uM incubated for 24 hrs by flow cytometry (reference value: 14.2 %); type: functional
# [7] = system: A549; assay: Cytotoxicity against human A549 cells assessed as cell growth inhibition; type: functional, cell-based
# How it was run: (§3)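 Compounds were dissolved in sterile DMSO as 10 mg ml−1 stocks and tested in vitro for cytotoxicity in a cell-line panel, with DMSO (0.01%) as vehicle control and doxorubicin as standard. Mean IC50 values were reported, and the normal lung epithelial cells were tested up to 100 μM.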
# [8] = system: SCC-9; assay: Cell cycle arrest in human SCC-9 cells assessed as accumulation at G0/G1 phase at 0.5 uM incubated for 24 hrs by flow cytometry (reference value: 70.8 %); type: functional
# [9] = system: CAL-27; assay: Cell cycle arrest in human CAL-27 cells assessed as accumulation at S phase at 0.5 uM incubated for 24 hrs by flow cytometry (reference value: 3.6 %); type: functional
# [10] = system: CAL-27; assay: Induction of apoptosis in human CAL-27 cells assessed as live cells at 0.5 uM incubated for 24 hrs by Annexin V-FITC/PI staining based flow cytometric analysis (reference value: 99.8 %); type: functional; how it was run: as §2
# [11] = system: CAL-27; assay: Cytotoxicity against human CAL-27 cells assessed as cell growth inhibition; type: functional, cell-based; how it was run: as §1
# [12] = system: SCC-9; assay: Induction of apoptosis in human SCC-9 cells assessed as early apoptotic cells at 0.5 uM incubated for 24 hrs by Annexin V-FITC/PI staining based flow cytometric analysis (reference value: 2.8 %); type: functional
# [13] = system: CAL-27; assay: Induction of apoptosis in human CAL-27 cells assessed as early apoptotic cells at 0.5 uM incubated for 24 hrs by Annexin V-FITC/PI staining based flow cytometric analysis (reference value: 0.1 %); type: functional; how it was run: as §2
# [14] = system: CAL-27; assay: Cell cycle arrest in human CAL-27 cells assessed as accumulation at G0/G1 phase at 0.5 uM incubated for 24 hrs by flow cytometry (reference value: 77.6 %); type: functional
# [15] = Cytotoxicity against human BEAS-2B cells assessed as cell growth inhibition; type: toxicity, cell-based; how it was run: as §3
# [16] = system: SCC-9; assay: Induction of apoptosis in human SCC-9 cells assessed as necrotic cells at 0.5 uM incubated for 24 hrs by Annexin V-FITC/PI staining based flow cytometric analysis (reference value: 0.1 %); type: functional
# [17] = system: SCC-9; assay: Induction of apoptosis in human SCC-9 cells assessed as late apoptotic cells at 0.5 uM incubated for 24 hrs by Annexin V-FITC/PI staining based flow cytometric analysis (reference value: 1.4 %); type: functional
# [18] = system: CAL-27; assay: Induction of apoptosis in human CAL-27 cells assessed as necrotic cells at 0.5 uM incubated for 24 hrs by Annexin V-FITC/PI staining based flow cytometric analysis (reference value: 0.0 %); type: functional; how it was run: as §2
# [19] = system: HCT-15; assay: Cytotoxicity against human HCT-15 cells assessed as cell growth inhibition; type: functional, cell-based; how it was run: as §1
# [20] = system: CAL-27; assay: Induction of apoptosis in human CAL-27 cells assessed as downregulation of Oct-4 gene expression at 21 uM by qRT-PCR analysis; type: functional, cell-based
# How it was run: (§4)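 CAL27 cells were treated with test compounds at several concentrations. Relative expression of vimentin, E-cad, Nanog, Oct-4, Bax and BcL-2 was measured by qRT-PCR against vehicle-treated control cells.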
# [21] = system: CAL-27; assay: Cell cycle arrest in human CAL-27 cells assessed as accumulation at G0/G1 phase at 42 uM incubated for 24 hrs by flow cytometry (reference value: 77.6 %); type: functional
# [22] = system: CAL-27; assay: Induction of apoptosis in human CAL-27 cells assessed as late apoptotic cells at 21 uM incubated for 24 hrs by Annexin V-FITC/PI staining based flow cytometric analysis (reference value: 0.1 %); type: functional; how it was run: as §2
# [23] = system: CAL-27; assay: Cell cycle arrest in human CAL-27 cells assessed as accumulation at S phase at 21 uM incubated for 24 hrs by flow cytometry (reference value: 3.6 %); type: functional
# [24] = system: MCF7; assay: Cytotoxicity against human MCF7 cells assessed as cell growth inhibition; type: functional, cell-based; how it was run: as §1
# [25] = system: CAL-27; assay: Induction of apoptosis in human CAL-27 cells assessed as downregulation of BcL-2 gene expression at 21 uM by qRT-PCR analysis; type: functional, cell-based; how it was run: as §4
# [26] = system: CAL-27; assay: Induction of apoptosis in human CAL-27 cells assessed as upregulation of Bax gene expression at 42 uM by qRT-PCR analysis; type: functional, cell-based
# How it was run: (§5)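 CAL27 cells were treated with test agents at different concentrations. Relative mRNA levels of vimentin, E-cad, Nanog, Oct-4, Bax and Bcl-2 were then quantified by qRT-PCR as apoptosis, EMT and stemness markers.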
# [27] = system: CAL-27; assay: Induction of apoptosis in human CAL-27 cells assessed as early apoptotic cells at 21 uM incubated for 24 hrs by Annexin V-FITC/PI staining based flow cytometric analysis (reference value: 0.1 %); type: functional; how it was run: as §2
# [28] = system: CAL-27; assay: Induction of apoptosis in human CAL-27 cells assessed as downregulation of Nanog gene expression at 42 uM by qRT-PCR analysis; type: functional, cell-based; how it was run: as §4
# [29] = system: CAL-27; assay: Induction of apoptosis in human CAL-27 cells assessed as upregulation of E-cad gene expression at 42 uM by qRT-PCR analysis; type: functional, cell-based; how it was run: as §5
# [30] = system: CAL-27; assay: Induction of apoptosis in human CAL-27 cells assessed as upregulation of Bax gene expression at 21 uM by qRT-PCR analysis; type: functional, cell-based; how it was run: as §5
# [31] = system: CAL-27; assay: Induction of apoptosis in human CAL-27 cells assessed as downregulation of Nanog gene expression at 21 uM by qRT-PCR analysis; type: functional, cell-based; how it was run: as §4
# [32] = system: CAL-27; assay: Cell cycle arrest in human CAL-27 cells assessed as accumulation at G2/M phase at 21 uM incubated for 24 hrs by flow cytometry (reference value: 11.9 %); type: functional
# [33] = system: CAL-27; assay: Induction of apoptosis in human CAL-27 cells assessed as early apoptotic cells at 42 uM incubated for 24 hrs by Annexin V-FITC/PI staining based flow cytometric analysis (reference value: 0.1 %); type: functional; how it was run: as §2
# [34] = system: CAL-27; assay: Induction of apoptosis in human CAL-27 cells assessed as live cells at 42 uM incubated for 24 hrs by Annexin V-FITC/PI staining based flow cytometric analysis (reference value: 99.8 %); type: functional; how it was run: as §2
# [35] = system: CAL-27; assay: Cell cycle arrest in human CAL-27 cells assessed as accumulation at G2/M phase at 42 uM incubated for 24 hrs by flow cytometry (reference value: 11.9 %); type: functional
# [36] = system: CAL-27; assay: Induction of apoptosis in human CAL-27 cells assessed as downregulation of BcL-2 gene expression at 42 uM by qRT-PCR analysis; type: functional, cell-based; how it was run: as §4
# [37] = system: CAL-27; assay: Induction of apoptosis in human CAL-27 cells assessed as downregulation of Oct-4 gene expression at 42 uM by qRT-PCR analysis; type: functional, cell-based; how it was run: as §4
# [38] = system: CAL-27; assay: Induction of apoptosis in human CAL-27 cells assessed as late apoptotic cells at 42 uM incubated for 24 hrs by Annexin V-FITC/PI staining based flow cytometric analysis (reference value: 0.1 %); type: functional; conditions: in the assay text read “early apoptotic cells” for “late apoptotic cells”; how it was run: as §2
# [39] = system: CAL-27; assay: Cell cycle arrest in human CAL-27 cells assessed as accumulation at S phase at 42 uM incubated for 24 hrs by flow cytometry (reference value: 3.6 %); type: functional
# [40] = system: CAL-27; assay: Induction of apoptosis in human CAL-27 cells assessed as upregulation of E-cad gene expression at 21 uM by qRT-PCR analysis; type: functional, cell-based; how it was run: as §5
# [41] = system: CAL-27; assay: Induction of apoptosis in human CAL-27 cells assessed as downregulation of vimentin gene expression at 21 uM by qRT-PCR analysis; type: functional, cell-based; how it was run: as §4
# [42] = system: CAL-27; assay: Induction of apoptosis in human CAL-27 cells assessed as necrotic cells at 21 uM incubated for 24 hrs by Annexin V-FITC/PI staining based flow cytometric analysis (reference value: 0.0 %); type: functional
# [43] = system: CAL-27; assay: Induction of apoptosis in human CAL-27 cells assessed as downregulation of vimentin gene expression at 42 uM by qRT-PCR analysis; type: functional, cell-based; how it was run: as §4
# [44] = system: CAL-27; assay: Induction of apoptosis in human CAL-27 cells assessed as live cells at 21 uM incubated for 24 hrs by Annexin V-FITC/PI staining based flow cytometric analysis (reference value: 99.8 %); type: functional; how it was run: as §2
# [45] = system: CAL-27; assay: Induction of apoptosis in human CAL-27 cells assessed as necrotic cells at 42 uM incubated for 24 hrs by Annexin V-FITC/PI staining based flow cytometric analysis (reference value: 0.0 %); type: functional
# [46] = system: CAL-27; assay: Cell cycle arrest in human CAL-27 cells assessed as accumulation at G0/G1 phase at 21 uM incubated for 24 hrs by flow cytometry (reference value: 77.6 %); type: functional
smiles,measurement,setting,value
COc1cccc2c1C(=O)c1c(O)c3c(c(O)c1C2=O)C[C@@](O)(C(=O)CO)C[C@@H]3O[C@H]1C[C@H](N)[C@H](O)[C@H](C)O1 [DOXORUBICIN],IC50,[1],390 nM
same,Activity,[2],34.3%
same,Activity,[3],7.1%
same,Activity,[4],58.9%
same,Activity,[5],16.31%
same,Activity,[6],55.6%
same,IC50,[7],800 nM
same,Activity,[8],29%
same,Activity,[9],4.2%
same,Activity,[10],16%
same,IC50,[11],400 nM
same,Activity,[12],0.3%
same,Activity,[13],0.7%
same,Activity,[14],59.7%
same,IC50,[15],800 nM
same,Activity,[16],51.5%
same,Activity,[17],41%
same,Activity,[18],24.4%
same,IC50,[19],800 nM
COc1c(O)c(CN2CCN(S(=O)(=O)c3ccc(I)cc3)CC2)c2c(c1O)C1O[C@H](CO)[C@@H](O)[C@H](O)C1OC2=O (stereo partly specified),IC50,[1],> 100000 nM
same,Activity,[20],Active
same,Activity,[21],83.7%
same,Activity,[22],0.7%
same,Activity,[23],3.5%
same,IC50,[7],> 100000 nM
same,IC50,[24],> 100000 nM
same,Activity,[25],Active
same,Activity,[26],Active
same,Activity,[27],1.1%
same,Activity,[28],Active
same,Activity,[29],Active
same,Activity,[30],Active
same,IC50,[11],41600 nM
same,Activity,[31],Active
same,Activity,[32],12.6%
same,Activity,[33],1.7%
same,Activity,[34],94.6%
same,Activity,[35],11.5%
same,Activity,[36],Active
same,Activity,[37],Active
same,Activity,[38],1.7%
same,IC50,[15],> 100000 nM
same,Activity,[39],1.9%
same,Activity,[40],Active
same,Activity,[41],Active
same,Activity,[42],1.1%
same,Activity,[43],Active
same,Activity,[44],97.1%
same,Activity,[45],2%
same,Activity,[46],83.3%
same,IC50,[19],> 100000 nM
